Shown are actives, neighbours in structure and some others; about 2.1% of the full set was active somewhere.
EWS-Fli inh – EWS/Fli-driven NR0B1 reporter inhibitors, primary screen, A673 cells, NR0B1 luciferase, luminescence, MLPCN library | viability-normalised | inhibition, % at 12.6 µM | 350,000 compounds, 0.67% hits;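 active = mean inhibition of at least 50% after viability correction, with every replicate also passing that limit; inconclusive = mean reaches 50% but only one of two replicates passes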;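 also: firefly luciferase signal divided by Alamar Blue viability fluorescence both relative to DMSO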
Shn3 inh set2 – reduction of Shn3 3'UTR firefly luciferase signal, primary screen, Schnurri-3 inhibitor project, cell-based, Clone20 osteoblasts, set 2 | Clone20 osteoblast Shn3 3'UTR firefly luciferase, 24 h | inhibition, % at 12.5 µM | 360,000 compounds, 0.52% hits;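 active = mean inhibition of at least 75% with every replicate also reaching 75%; inconclusive = mean inhibition at least 75% but some replicate below; inactive = mean inhibition below 75%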;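 also: 0% = median of neutral control wells and 100% = pilot-screen positive control compound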
PAX8 inh HTS – inhibitors of PAX8-driven TPO luciferase reporter, primary screen, RMG-I cells, single concentration | 360,000 compounds, 1.2% hits | AID 652154, 2013 | SteadyGlo, 24 h | inhibition, % at 12.6 µM;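 active = mean replicate inhibition at least 60% with every replicate also reaching 60%; inconclusive = only one of the two criteria is met; inactive = mean below 60% and not all replicates reaching 60%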;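 also: luciferase light reporting Pax8 driven TPO promoter activity; plate controls were median of neutral control wells for no effect and mitoxantrone controls for full effect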
aSyn 5UTR inh – MLPCN primary screen, SNCA 5' untranslated region | alpha-synuclein 5'UTR reporter, inhibitor activity | inhibition, % (tested at 7.5 µM) | 300,000 compounds, 0.82% hits | AID 1813, 2009; in the data active = inhibition above about 60%; inconclusive = no clear call, values can overlap the other calls;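 also: H4 neuroglioblastoma cells stably carrying SNCA 5'UTR luciferase fusion; 0% = DMSO wells and 100% = positive control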
EBV LMP1 NFkB – EBV LMP1-driven NF-kappaB luciferase reporter inhibitors, primary screen, cell-based, luminescence, single point; LMP1-induced NF-kappaB luciferase reporter cells; inhibition, % at 12.5 µM; 350,000 compounds, 0.69% hits; in the data active = inhibition above about 41%; inconclusive = no clear call, values can overlap the other calls;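 also: 0% = neutral control wells and 100% = reference inhibitor control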
FN deposit inh – inhibitors of fibronectin matrix deposition, primary screen, AH1F cells, Alexa488-fibronectin fluorescence, plate reader | inhibition, % at 12.6 µM | 350,000 compounds, 0.086% hits | AH1F fibroblasts, overnight;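 active = mean inhibition across replicates of 30% or more, regardless of how many single replicates reach that level; inconclusive = mean under 30% yet at least half of replicates reach 30%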;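 also: positive control wells lacked labelled fibronectin entirely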
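material = AH1F fibroblast monolayer depositing Alexa488-labelled fibronectin into matrix | amount = 10000 AH1F cells/well | buffer or medium = DMEM plus 2% serum, read in PBS | incubation = 1 h cell adhesion before compound, then overnight fibronectin incubation | detection = fluorescence at 485 nm excitation, 525 nm emission | evaluation = percent inhibition as loss of matrix-bound fibronectin fluorescence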
Numbers without * were called inactive; ? = inconclusive; · = no result shown.

SMILES	EWS-Fli inh	Shn3 inh set2	PAX8 inh HTS	aSyn 5UTR inh	EBV LMP1 NFkB	FN deposit inh
CNS(=O)(=O)c1cccc(C(=O)OCC(=O)NC(C)CCc2ccccc2)c1 (stereo unspecified)	14	-15	21	5	42*	4
COCC(=O)N1[C@@H]2CN(C(=O)Nc3ccccc3Cl)c3ccccc3[C@@H]2[C@@H]1CO	-6	·	-6	·	·	6
COc1ccc(C)cc1S(=O)(=O)N(CC(=O)Nc1cc([N+](=O)[O-])ccc1C)c1ccc(C)c(C)c1	1	23	·	34	49*	-3
COc1cccc2c1C1COC3C4CC(C(=O)O)C(C(C2)N13)N4C (stereo unspecified)	72*	-10	·	·	1	-5
Nc1nc2cc3c(cc2cc1C(=O)NCCc1c[nH]c2ccccc12)OCO3	59*	·	30	·	·	5
CCCNC(=O)Nc1ccc2c(c1)OC[C@@H](C)N(C(=O)C1CCCCC1)C[C@@H](C)[C@H](OC)CN(C)C2=O	4	·	-7	·	·	-8
COc1cccc(S(=O)(=O)N(C)C[C@@H]2OCc3ccccc3-c3c(n(C)c4ccccc34)C(=O)N([C@@H](C)CO)C[C@H]2C)c1	14	·	8	·	·	6
CCCNC(=O)Nc1ccc2c(c1)OC[C@H](C)N(S(C)(=O)=O)C[C@H](C)[C@@H](OC)CN(C)C2=O	·	·	-6	·	·	-3
O=C(NCCCN1CCOCC1)c1ccc(CNS(=O)(=O)c2ccc(Br)cc2)cc1	5	-45	132*	14	2	4
c1ccc(-c2sc3ccccc3c2-c2ccc(OCCN3CCCC3)cc2)cc1	45	-3	-6	·	-12	-9
O=C(NCc1ccco1)C1CC(c2ccccc2C(F)(F)F)=NO1 (stereo unspecified)	-3	-17	-13	14	0	6
C=CCN(C(=O)CCc1ccccc1OC)c1nc(-c2ccc(S(C)(=O)=O)cc2)cs1	-54	15	-67	71*	-5	-1
c1ccc(CSc2nnc(Cc3ccccn3)o2)cc1	·	-24	65*	-55	-4	5
COc1ccc(S(=O)(=O)N(C)C[C@@H]2Oc3c(NC(=O)Nc4c(C)noc4C)cccc3C(=O)N([C@H](C)CO)C[C@@H]2C)cc1	2	·	·	·	·	-2
COC(=O)C1=C(C)N(c2cc(C)cc(C)c2)/C(=C/c2ccc(O)cc2)C1=O	6	60	17	0	52*	4
COCC(=O)Nc1ccc2c(c1)OC[C@H](C)N(Cc1cccc(F)c1)C[C@H](C)[C@@H](OC)CN(C)C2=O	-3	·	·	·	·	-1
S=C(N/N=C/c1ccc2ncccc2c1)Nc1ccccc1	3	20	-110	108*	23	-7
CNC[C@H]1Oc2c(NC(=O)c3ccc(-c4nccs4)cc3)cccc2C(=O)N([C@H](C)CO)C[C@@H]1C	-5	·	-1	·	·	5
FC(F)(F)c1cc(-c2ccco2)nc(NCc2cccnc2)n1	·	4	7	10	-4	7
C[C@@H]1CCCCO[C@H](CN(C)C(=O)Nc2ccc(C(F)(F)F)cc2)[C@@H](C)CN([C@H](C)CO)C(=O)c2cc(NS(=O)(=O)c3ccccc3)ccc2O1	3	·	7	·	·	4
COc1ccccc1OCc1ccc(C(=O)c2ccccc2)cc1	-53	-6	-30	-49	63*	-4
C[C@H](CO)N1C[C@H](C)[C@H](CN(C)CC2CCCCC2)Oc2c(NC(=O)Nc3ccc4c(c3)OCO4)cccc2C1=O	0	·	-4	·	·	-6
O=[N+]([O-])c1c(NCCCO)cc(Sc2ccc(Cl)cc2)c2nonc12	·	94*	-12	10	48*	6
Cc1cc(NC(=O)CCCS(=O)(=O)c2nc(-c3cccs3)cc(C(F)(F)F)n2)no1	·	95*	106*	-92	0	1
COc1ccc(-c2n(CC(=O)OC3CC(C)CCC3C(C)C)c3ccccc3[n+]2C)cc1 (stereo unspecified)	3	92*	2	101*	23	0
SMILES	EWS-Fli inh	Shn3 inh set2	PAX8 inh HTS	aSyn 5UTR inh	EBV LMP1 NFkB	FN deposit inh
Cc1ccc(S(=O)(=O)Nc2ccc3c(c2)CC(=O)N([C@@H](C)CO)C[C@@H](C)[C@H](CN(C)Cc2ccc(C(F)(F)F)cc2)O3)cc1	33	·	63*	·	·	·
CCCNC(=O)N1CC2(CCN(Cc3cccc(OC)c3)CC2)c2c(n(C)c3cc(OC)ccc23)[C@@H]1CO	-8	·	·	·	·	12
CCC(=O)Nc1nc2ccccc2n1Cc1ccc(Cl)cc1	29	17	28	72*	16	·
CCCS(=O)(=O)Nc1ccc(Nc2c3ccccc3nc3ccccc23)c(OC)c1	43	88*	46	·	43*	5
CN(C)c1ccc(CNC(=O)C2(C)Cc3c(-c4ccc(N(C)C)cc4)ccnc3O2)cc1 (stereo unspecified)	-7	-15	-12	·	·	3
CCOc1ccc(-n2c(SCC(=O)c3c(N)n(C)c(=O)n(C)c3=O)nnc2-c2cccnc2)cc1	2	8	81*	0	-8	0
COc1ccccc1C(=O)Nc1nc2ccccc2[nH]1	92*	91*	129*	100*	88*	1
Cc1ccc(-c2cc(C(=O)N/N=C/c3c[nH]c4ccccc34)[nH]n2)cc1	39	-6	-4	78*	-3	2
O=C(Nc1cccc(Cl)c1)N1C[C@@H]2[C@H](c3ccccc31)[C@@H](CO)N2C(=O)C1CCCC1	4	·	3	·	·	·
O=S(=O)(Nc1cccnc1)c1cccc(C(F)(F)F)c1	·	13	·	9	2	0
CS(=O)(=O)c1nc(-c2ccc(F)cc2)cc(C(F)(F)F)n1	34	89*	40	-126	-25	25
CN(C(=O)COc1ccccc1C(=O)NCCOc1ccccc1)c1ccccc1	·	94*	74*	-20	13	3
CC(=O)CSc1ccc(-c2nc3ccccc3[nH]2)cn1	29	-65	-9	-72	6	-9
COC(=O)C1=CN(c2ccc(N3CCOCC3)cc2)C(N)=C(C#N)C1c1ccccc1 (stereo unspecified)	-8	·	-16	·	·	8
CCOCCOC(=O)C(C)Oc1ccc(Oc2ncc(Cl)cc2Cl)cc1 (stereo unspecified)	4	4	71*	-13	-5	-2
CCOc1ccc(CCNC(=O)CSc2nn(-c3ccc(C)c(Cl)c3)c(=S)s2)cc1OCC	19	12	81*	13	-5	3
C[C@@H]1CN([C@H](C)CO)C(=O)Cc2cc(NC(=O)Nc3ccc(F)cc3)ccc2O[C@@H]1CN(C)Cc1ccc(Cl)c(Cl)c1	-21	·	109*	·	·	-7
C[C@H]1CN([C@@H](C)CO)C(=O)c2ccccc2-c2ccccc2CO[C@H]1CN(C)C(=O)c1ccc(F)cc1	-12	·	-13	·	·	9
COc1cc(NC(=O)c2ccnc(N)c2)cc(C(=O)Nc2cccc(C(F)(F)F)c2)c1	-14	-2	52	16	5	-3
C#CCN(C[C@@H]1[C@@H](OC(=O)Nc2cccs2)[C@@H](OC(=O)Nc2cccs2)Cn2c(=O)ccc(=O)n21)S(=O)(=O)c1ccc(C)cc1	?	-12	113*	·	-38	-1
COc1ccc(NC(=O)Nc2ccc3c(c2)C(=O)N([C@H](C)CO)C[C@H](C)[C@@H](CN(C)Cc2ccc(C(F)(F)F)cc2)OCCCC[C@H](C)O3)cc1	13	·	50	·	·	-5
